Laboratory results as given in the EternaBench riboswitch data.

System: MS2 coat protein
Assay: apparent Kd, MS2 coat protein; higher = weaker binding; RNA-MaP array; FMN 200 µM where present
Method in brief: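 Green signal from SNAP-549-labelled MS2 coat protein was normalised to red-channel RNA signal and to the median Fmax of control clusters. The protein was titrated from 0.7 or 1.5 nM, doubling to 3 µM, without and then with constant ligand, over designs transcribed by stalled E. coli RNA polymerase on Illumina sequencing-chip clusters, in 100 mM Tris-HCl pH 7.5, 80 mM KCl, 4 mM MgCl2, BSA, DTT, yeast tRNA and Tween-20. The apparent Kd is the median of filtered per-cluster binding-curve fits.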

[1] = designed as: OFF switch for flavin mononucleotide, no ligand
[2] = ligand present: flavin mononucleotide, designed as: OFF switch for flavin mononucleotide
[3] = designed as: ON switch for flavin mononucleotide, no ligand
[4] = ligand present: flavin mononucleotide, designed as: ON switch for flavin mononucleotide

AUCCAGCGAGGAUAUACUUUGAUUUUUUCGUUUUGUCUCGAACAUGAGGAUCACCCAUGUAGAAGGUGCUUCAC
apparent Kd [1]: 67.1 nM | apparent Kd [2]: 59.8 nM

UCACGGGACUAAGGAUAUAUGAGUACCAUUUACAUAGAAGGUAGAAUGUUAGAUCAUAAACUAAACAUGAGGAUCACCCAUGUU
apparent Kd [1]: 19.4 nM | apparent Kd [2]: 18.6 nM

GGGUAGGACAGAGGAUAUACGUGCUAGAGAUACUAGCAAAAUUUCCUCACAUGAGGAUCACCCAUGUAGAAGGCUGUCCUAUCG
apparent Kd [1]: 16.9 nM | apparent Kd [2]: 397 nM

AAUGCACAUGAGGAUCACCCAUGUAAGACAAAGACAGGAUAUGGGCCGCAUGGCUCUGGCCCAGAAGGGUCAGUCG
apparent Kd [3]: 25 nM | apparent Kd [4]: 18.6 nM

UUAUAAAGUGUGAGGAUAUGCUGGUCCAUAGAUCAGCAGAAGGCACAUGAGGAUCACCCAUGUAAUAUAUUUUU
apparent Kd [1]: 28.8 nM | apparent Kd [2]: 133 nM

UUCAGCUCGUGAGGAUAUACAUGUGCUGGAAACAGCAUUAAAUAAUUCACAUGAGGAUCACCCAUGUAGAAGGCACGAGCUGAG
apparent Kd [1]: 17 nM | apparent Kd [2]: 34.4 nM

ACCAAUGCAGGAUAUACAUGAGGAUCACCCAUGUAUAACCUACAUAGGUGAUCAUCAUGUAGAAGGGCAUUGGA
apparent Kd [1]: 14.6 nM | apparent Kd [2]: 15.1 nM

GAAUAAUUGAUCCAAUUUUACAACAUGAGGAUCACCCAUGUGCAGGAUAUCGUGAAAGUUAAAUACGAGAAGGGCAAGAACUGU
apparent Kd [1]: 220 nM | apparent Kd [2]: 344 nM

UGCGGUAGAGGAUAUACGUAGAUACAGAUUCAUGUAGAACUACAUGAGGAUCACCCAUGUAGAAGGCUAUCGCU
apparent Kd [1]: 39.2 nM | apparent Kd [2]: 482 nM

CAGCUGAAAGUCAGGAUAUCUAGAGCGAUAGCUCUAGAGAAGGGACAUGAGGAUCACCCAUGUCACUCCAGCUG
apparent Kd [1]: 17.1 nM | apparent Kd [2]: 20.4 nM

AGAAACUACGAGAAGGACAUAUGACCAAGAACAAACAUGAGGAUCACCCAUGUAGGAUAUCGUAGUUUCAGGAUCGUGAGAUCA
apparent Kd [1]: 6.29 nM | apparent Kd [2]: 12.9 nM

ACAUGAGGAUCACCCAUGUAUACAUAGGAUAUUGGUGAUCAGGGAUGUUUUACAGGAUAUGUCUGCGAGAAGGAUGCAAGUUGU
apparent Kd [3]: 360 nM | apparent Kd [4]: 70.4 nM

AAAAUCUAUAGAGGAUAUCGUUCUUAAAGAGAAUGAGAAGGCUAACAAUCAUGAGGACAUGAGGAUCACCCAUGUUGUGACCAU
apparent Kd [3]: 19.1 nM | apparent Kd [4]: 9.71 nM

GGGUACAUAGGAGGAUAUCAUGUAAAUACAUGAGGAUCACCCAUGUCGAUGGAGACAUCGGAGAUUGAGAAGGCCGAUGUACCG
apparent Kd [3]: 240 nM | apparent Kd [4]: 10.6 nM

GUAAUUACGAGAGGAUAUUGACAUGAGGAUCACCCAUGUAUUUGGGAGUGUUCACUGAAUUCUUACGAGAAGGCUCGUAAAUAC
apparent Kd [1]: 213 nM | apparent Kd [2]: 214 nM

GCAUGCUAUGUCAGGAUAUACCUCUGGAUACAUAGGUAGAAGGGACAUGAGGAUCACCCAUGUCCUCAUCAUGC
apparent Kd [1]: 12.4 nM | apparent Kd [2]: 23.8 nM

UUAUUUAUACAAGGAUAUCAAUUAUAUACACAUCCUACAUGAGGAUCACCCAUGUUUUAUUUUUUUGAGAAGGUGUAUUGUCGG
apparent Kd [3]: 21.2 nM | apparent Kd [4]: 27.6 nM

UGGUACUAGGGAGGAUAUGGGAAGAUACAUGAGGAUCACCCAUGUUUAAGAAUGCCGAGAGGCAACCAGAAGGCCCUAGUACCU
apparent Kd [3]: 8.27 nM | apparent Kd [4]: 5.57 nM

GGGUACGUUUCGUAGCAGUGUCAUCGAGAAGGCCCUGACAUGAGGAUCACCCAUGUUGUUACAUGGGAGGAUAUCGAUGAUGGG
apparent Kd [3]: 48.4 nM | apparent Kd [4]: 8.12 nM

UAGCAGUGCGGGUAGGAUAUGUAGGGUGGUACAUGAGGAUCACCCAUGUAUCCACCCUUCGACCGGCAGAAGGGCCUGUCACUGC
apparent Kd [3]: 22 nM | apparent Kd [4]: 22.6 nM

GGUGUCGUAUGAGGAUAUGGUCAGCUUUGCUGACCAGAAGGCAUGUCAAUAGACAUGAGGAUCACCCAUGUAGUAAAGACACCA
apparent Kd [3]: 441 nM | apparent Kd [4]: 43.4 nM

GUCAGCUCGUGAGGAUAUACAUGUGCUGGAGACAGCAUUAAAUAAUUCACAUGAGGAUCACCCAUGUAGAAGGCACGAGCUGAU
apparent Kd [1]: 17.8 nM | apparent Kd [2]: 38.8 nM

UUGCCUGCGUGUCGCCGGUUUGGACAGGAUAUCCACAUGAGGAUCACCCAUGUCUAACAAAAUACGGAGAAGGGUCCUAGCGGU
apparent Kd [3]: 39 nM | apparent Kd [4]: 6.55 nM

GGAGACCUCACAGGAUAUGCUGGACUUUGUCCAGCAGAAGGGUGGAAACAUGAGGAUCACCCAUGUAUGGUCUCCAAAUUUAAU
apparent Kd [3]: 89 nM | apparent Kd [4]: 8.74 nM

CGCGAACAUGAGGAUCACCCAUGUGAAAAACAUAGAGGAUAUGUCGCAUGCGUGUAAAAGACAGAAGGCUAUCGCG
apparent Kd [3]: 76.7 nM | apparent Kd [4]: 27.9 nM

AGCACGAAAGUGCAACGAUGUACGAGAAGGACAUGAGGAUCACCCAUGUAUGCAGUAACUGCUAUGUAGGAUAUCGUACAUCGA
apparent Kd [1]: 7.57 nM | apparent Kd [2]: 9.94 nM

AAUCUUUUUAUGGGAUUAGAAUAUGAGGAUAUCAUUUGUUUAUACAUGAGGAUCACCCAUGUUUCUGAGAAGGCAUAUAUAAUA
apparent Kd [3]: 44.6 nM | apparent Kd [4]: 10.2 nM
